SKN-1 inh: C. elegans SKN-1 inhibition; C. elegans VP596 Pgst-4::GFP/RFP ratio, acrylamide-induced, 24 h; inhibition, % at 21.8 µM; actives 0.49% (n = 360,000);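 active means interference check ratio from 0.5 to 1.5 plus GFP to RFP signal ratio inhibition reaching or exceeding a fixed threshold, cut at about 30% in these data, passing the limit was not always enough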
TLR9-MyD88 block: inhibitors of human TLR9-MyD88 binding | Q9NR96+Q99836 | CHO BLA complementation TLR9-MyD88, CCF4 FRET ratio | inhibition, % at 4.98 µM | actives 0.21% (n = 340,000);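 active means inhibition above the mean over all tested compounds plus 3 SD, cut at about 21% in these data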
MT1-MMP act inh: blocks activation of human MT1-MMP; P50281; HT1080 RFP-PRO-GFP cells, GFP/RFP ratio fluorescence, overnight; percent of plate control window, DMSO zero; GFP/RFP ratio change, % at 20 µM; actives 0.061% (n = 360,000); AID 651647;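 active means GFP/RFP ratio change of at least 30% with cell ATP level not reduced by more than half and red fluorescence within 50% of control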
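Test system: HT1080 RFP-PRO-GFP cells; Benchmarks: DMSO and RFP-L50D-GFP cell wells; Timing: cells overnight before dosing, compound overnight, 37 °C, 5% CO2; Compound: one 20 µM compound dose with 1% DMSO; Read-out: GFP/RFP fluorescence ratio.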
TLR4 MyD88 comp: TLR4-MyD88 interaction inhibition in cells; actives 0.18% (n = 200,000); O00206+Q99836; inhibition, % at 8.4 µM; HeLa CL3-4 TLR4/MyD88 BLA complementation, FRET ratio; in the data active means inhibition above about 25%
Target sequence (O00206 whole entry, looked up): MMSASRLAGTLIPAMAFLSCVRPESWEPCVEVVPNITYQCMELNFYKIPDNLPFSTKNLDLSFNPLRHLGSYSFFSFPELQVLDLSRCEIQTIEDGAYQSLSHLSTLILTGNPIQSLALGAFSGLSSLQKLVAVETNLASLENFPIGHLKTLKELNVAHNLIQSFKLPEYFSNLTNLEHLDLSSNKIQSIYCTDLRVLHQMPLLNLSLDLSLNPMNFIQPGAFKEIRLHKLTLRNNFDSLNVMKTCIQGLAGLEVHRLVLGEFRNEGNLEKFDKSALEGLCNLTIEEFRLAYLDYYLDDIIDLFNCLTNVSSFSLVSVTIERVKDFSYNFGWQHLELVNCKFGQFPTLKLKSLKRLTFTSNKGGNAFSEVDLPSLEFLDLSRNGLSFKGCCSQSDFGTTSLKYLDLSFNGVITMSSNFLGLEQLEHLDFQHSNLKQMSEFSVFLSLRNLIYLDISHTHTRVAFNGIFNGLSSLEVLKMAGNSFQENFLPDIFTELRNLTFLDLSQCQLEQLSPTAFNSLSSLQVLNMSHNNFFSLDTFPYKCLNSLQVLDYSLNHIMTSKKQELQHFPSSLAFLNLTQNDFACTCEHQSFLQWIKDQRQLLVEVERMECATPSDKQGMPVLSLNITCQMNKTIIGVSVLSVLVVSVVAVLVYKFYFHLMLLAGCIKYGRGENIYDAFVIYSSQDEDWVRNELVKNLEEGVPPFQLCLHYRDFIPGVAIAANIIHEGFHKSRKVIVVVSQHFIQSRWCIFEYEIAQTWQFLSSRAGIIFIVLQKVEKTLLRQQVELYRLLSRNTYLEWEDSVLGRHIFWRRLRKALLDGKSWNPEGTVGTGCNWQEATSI
Target sequence (Q99836 whole entry, looked up): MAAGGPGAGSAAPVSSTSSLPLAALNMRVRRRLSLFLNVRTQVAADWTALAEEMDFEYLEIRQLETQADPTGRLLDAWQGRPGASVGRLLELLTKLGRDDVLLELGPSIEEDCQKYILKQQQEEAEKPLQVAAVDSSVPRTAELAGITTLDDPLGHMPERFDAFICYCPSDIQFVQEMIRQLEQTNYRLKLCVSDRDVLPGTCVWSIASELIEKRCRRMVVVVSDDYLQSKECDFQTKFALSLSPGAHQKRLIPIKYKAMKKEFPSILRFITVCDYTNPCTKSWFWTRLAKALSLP
NOD2 RIPK2 PPI: blocks binding of human NOD2 to RIPK2; inhibition, % at 4.98 µM; CHO BLA complementation NOD2-RIPK2, CCF4 ratio; actives 0.38% (n = 360,000); O43353; in the data active means inhibition above about 21%
Numbers stand for hits; i = inactive; nt = no result shown. Shown are actives, neighbours in structure and some others; about 0.99% of the full set was active somewhere.

SMILES	SKN-1 inh	TLR9-MyD88 block	MT1-MMP act inh	TLR4 MyD88 comp	NOD2 RIPK2 PPI
Cc1ccc(Nc2nc(CSc3nnc(-c4cccs4)o3)cs2)cc1	35	i	i	i	i
O=C(CSc1nc(-c2ccco2)cc(C(F)(F)F)n1)NC1CCCCCCC1	37	i	i	i	i
O=C(Nc1ccc(Cl)cc1)Nc1ccc(Br)cn1	37.1	i	i	nt	i
NC(=O)c1ccc(NC(=O)CN2CCN(Cc3ccccc3)CC2)cc1	i	i	i	nt	i
Cc1ccc2nc(N3CCN(C(=O)CCCC(=O)O)CC3)nc(-c3ccccc3)c2c1	i	i	i	nt	i
CCCS(=O)(=O)N1CCC(C(=O)NCc2cccnc2)CC1	52	i	i	i	i
CSc1ccc(S(=O)(=O)NCC(=O)OCC(=O)N(C)Cc2ccccc2)cc1[N+](=O)[O-]	i	i	i	nt	i
CCOC(=O)C(=O)Nc1ccccc1C(=O)NCc1ccccc1	i	i	i	i	i
O=C(O)CN1C(=O)C2C3CC(C2C1=O)C1C(c2ccc(F)cc2)c2sc(=O)[nH]c2SC31 (stereo not drawn)	48	i	i	i	i
CN(C)c1ccc(N=Nc2ccc(C(=O)O)cc2)cc1	41	i	i	nt	i
O=C(c1ccc(F)cc1)C1CCN(S(=O)(=O)c2ccccc2)CC1	i	i	i	i	i
Clc1ccc(-n2nnc(-c3nccs3)n2)cc1Cl	61	i	i	i	i
COC(=O)N1CCCC(c2cc(C(=O)Nc3ccccc3Cl)no2)C1 (stereo not drawn)	i	nt	i	nt	i
c1ccc(-[n+]2nc(Nc3cccc4ccccc34)sc2-c2c3ccccc3cc3ccccc23)cc1	i	44.3	i	nt	50.9
COc1ccc(CNC(=O)N[C@H](C(=O)O)C(C)C)cc1OC	i	i	i	nt	i
O=C(CSC1=NS(=O)(=O)c2cc(F)ccc2N1)NCc1ccc(F)cc1	i	i	i	nt	i
CC(=O)c1c(C)[nH]c(C(=O)OCC(=O)N2CCN(S(=O)(=O)c3ccc(C)cc3)CC2)c1C	i	i	i	nt	i
c1ccc(-c2ccc(-c3nc(-c4ccccn4)no3)cc2)cc1	63	i	i	i	i
NC(=O)c1ccc(NC(=O)c2cccc3c2OCCCO3)cc1	i	nt	i	nt	i
Clc1ccc(CSc2ncn(-c3ccccc3)n2)cc1	77	i	i	i	i
COc1ccc(S(=O)(=O)Nc2cc(OC)c(NC(=O)c3ccco3)cc2OC)cc1	i	i	i	i	i
O=C(NCCO)OC1CC2CC1[C@H]1CCCCN1C2=O (stereo partly drawn)	i	nt	i	nt	i
CN(C)CCNC(=O)C1Cc2c(-c3ccccc3Oc3ccccc3)ccnc2O1 (stereo not drawn)	i	nt	i	nt	i
O=C1/C(=C/c2ccccc2)CCCc2ccccc21	47	i	i	i	i
Clc1cccc(CSc2ncn(-c3ccccc3)n2)c1	49	i	i	i	i
SMILES	SKN-1 inh	TLR9-MyD88 block	MT1-MMP act inh	TLR4 MyD88 comp	NOD2 RIPK2 PPI
O=S(=O)(NCCN1CCOCC1)c1cc(Cl)c(Cl)cc1Cl	i	i	i	nt	i
COc1ccc(C(C(=O)NC2CCCC2)N(Cc2cccnc2)C(=O)c2snc(C(N)=O)c2N)cc1OC (stereo not drawn)	i	i	i	nt	i
Cc1ccc(-c2nc(-c3ccccn3)no2)cc1Cl	i	i	i	i	i
CCN(CC)c1ccc(/C=N/NC(=O)c2cccc(S(=O)(=O)Nc3ccccc3OC)c2)c(O)c1	i	21	i	i	21
COc1ccc(C(C(=O)NC2CCCC2)N(C(=O)c2snc(-c3ccc(F)cc3)c2N)c2ccc(F)cc2)cc1 (stereo not drawn)	45.9	i	i	i	i
CC(C)COc1ccc(-c2nnc(-c3ccco3)o2)cc1	43	i	i	i	i
NC(=O)c1cc(S(=O)(=O)N2CCCC2)ccc1OCCOc1ccccc1	i	i	i	nt	i
COc1ccc(Cc2nnc(SCC(=O)NC3(C#N)CCCCC3)n2N)cc1	i	i	i	nt	i
CN(C)S(=O)(=O)NC(c1ccccc1)c1ccccc1	36	i	i	i	i
CCC(=O)N1CCN(c2ccc(NC(=O)c3cc4ccccc4o3)cc2Cl)CC1	31	i	i	i	i
CCc1ccc(/C=C2\SC(=S)N(CCCC(=O)Nc3ccccn3)C2=O)cc1	47	i	i	i	i
N/C(=N\OC(=O)c1cccc(Cl)c1)c1cccnc1	42	i	i	i	i
Cc1cc2nn(-c3ccc(F)cc3)nc2cc1N	39	i	i	nt	i
C[C@H](NC(=O)c1ncn2c1C(=O)NC[C@H]2C)C(=O)OC(C)(C)C	i	i	i	nt	i
CN(C)S(=O)(=O)c1ccc(C(=O)Nc2cc3c(cc2C(=O)O)OCCCO3)cc1	i	i	i	nt	i
O=c1c2cccc(Cl)c2nc2n1Cc1ccccc1-2	i	i	i	nt	i
O=C(Nc1ccc(Nc2ccccc2)cc1)c1ccc(Cl)cc1	i	i	i	nt	i
COC(=O)c1ccc(COn2c(=O)c(C)[n+]([O-])c3ccccc32)cc1	44	i	i	i	i
O=[N+]([O-])c1cc(S(=O)(=O)N2CCCC2)ccc1N/N=C/c1cccs1	36	i	i	i	i
Fc1ccccc1NC(=S)NN(Cc1ccccc1)c1ccccc1	39	i	i	i	i
COC(=O)c1cc(NC(=O)CN(c2ccc3c(c2)OCO3)S(C)(=O)=O)ccc1Cl	35.8	i	i	i	i
COc1ccc(C2CC(c3ccccc3)=NN2S(=O)(=O)c2ccc(C)cc2)c(OC)c1 (stereo not drawn)	52	i	i	i	i
Cc1[nH]c2ccccc2c1/C=N/NC(=O)c1cccc(Br)c1	i	i	i	nt	i
COCCn1c(SCC(=O)N(C)c2ccccc2)nc2c([nH]c3ccccc32)c1=O	i	i	i	nt	i
COCC(=O)N/N=C(\C)CC(=O)Nc1ccccc1C(N)=O	i	i	i	i	23
SMILES	SKN-1 inh	TLR9-MyD88 block	MT1-MMP act inh	TLR4 MyD88 comp	NOD2 RIPK2 PPI
Fc1ccc(-c2nc(-c3cnccn3)no2)c(Cl)c1	38	i	i	nt	i
O=C(Nc1ccc2oc(-c3cccnc3)nc2c1)c1ccco1	i	i	i	i	i
COc1ccccc1NC(=O)COC(=O)c1ccc2ccccc2n1	i	i	i	nt	i
O=C(NC(Cc1ccccc1)C(=O)O)NC12CC3CC(CC(C3)C1)C2 (stereo not drawn)	i	i	i	nt	i
O=C(/C=C/c1cccs1)c1ccc(N2CCOCC2)cc1	36	i	i	i	i
Cc1ccc(C)c(NC(=O)/C(C#N)=C/c2ccc[nH]2)c1	37	i	i	nt	i
CSC1=C(C#N)C(=O)NC(c2ccc(Cl)cc2)S1 (stereo not drawn)	i	i	i	nt	i
Cc1ccc(-c2nnc(-c3cccs3)o2)cc1	36	i	i	i	i
O=C(O)CN1C(=O)C2C3CC(C2C1=O)C1C(c2ccc(Cl)cc2)c2sc(=O)[nH]c2SC31 (stereo not drawn)	i	i	i	i	i
COc1ccccc1C1CN(c2ccc(F)cc2F)N=C1c1cccs1 (stereo not drawn)	44	i	i	i	i
Clc1ccc(CN2CCCCCC2)cc1	i	i	i	nt	i

Source: PubChem BioAssay (several laboratories)
